Measurements: ChEMBL document CHEMBL2331457, “Synthesis and biological evaluation of 2-(arylethynyl)quinoline derivatives as mGluR5 antagonists for the treatment of neuropathic pain” (Bioorg Med Chem Lett, 2013)
Activity calls are given as the source filed them. No cut-off for these calls is given here.

Test system: Rattus norvegicus
Assay: Antiallodynic activity in rat spinal nerve ligation model of neuropathic pain assessed as reduction of cold allodynia at 100 mg/kg, po after 3 hrs
Format: functional, organism-based
Set-up: dose 100 mg/kg
Conditions: not given
Outline: (§1)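 Rat SNL model: tight ligation of L5 spinal nerve distal to DRG. Mechanical and cold allodynia were tested 1 day before and 14 days after surgery, then given orally, and retested at 1, 3 and 5 h. Mechanical allodynia used the wire-mesh-floor method, cold allodynia was scored as %MPE. Gabapentin was the reference (n = 4), test n = 5. Paired t-test versus pre-dose.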

| SMILES | Activity |
| --- | --- |
| C(#Cc1ccc2ccccc2n1)c1ccccn1 | Active |
| NCC1(CC(=O)O)CCCCC1 | Active |

Molecular target: Voltage-gated inwardly rectifying potassium channel KCNH2 (Homo sapiens, UniProt Q12809)
Conditions: not given

Chain of Voltage-gated inwardly rectifying potassium channel KCNH2 (Q12809 whole entry): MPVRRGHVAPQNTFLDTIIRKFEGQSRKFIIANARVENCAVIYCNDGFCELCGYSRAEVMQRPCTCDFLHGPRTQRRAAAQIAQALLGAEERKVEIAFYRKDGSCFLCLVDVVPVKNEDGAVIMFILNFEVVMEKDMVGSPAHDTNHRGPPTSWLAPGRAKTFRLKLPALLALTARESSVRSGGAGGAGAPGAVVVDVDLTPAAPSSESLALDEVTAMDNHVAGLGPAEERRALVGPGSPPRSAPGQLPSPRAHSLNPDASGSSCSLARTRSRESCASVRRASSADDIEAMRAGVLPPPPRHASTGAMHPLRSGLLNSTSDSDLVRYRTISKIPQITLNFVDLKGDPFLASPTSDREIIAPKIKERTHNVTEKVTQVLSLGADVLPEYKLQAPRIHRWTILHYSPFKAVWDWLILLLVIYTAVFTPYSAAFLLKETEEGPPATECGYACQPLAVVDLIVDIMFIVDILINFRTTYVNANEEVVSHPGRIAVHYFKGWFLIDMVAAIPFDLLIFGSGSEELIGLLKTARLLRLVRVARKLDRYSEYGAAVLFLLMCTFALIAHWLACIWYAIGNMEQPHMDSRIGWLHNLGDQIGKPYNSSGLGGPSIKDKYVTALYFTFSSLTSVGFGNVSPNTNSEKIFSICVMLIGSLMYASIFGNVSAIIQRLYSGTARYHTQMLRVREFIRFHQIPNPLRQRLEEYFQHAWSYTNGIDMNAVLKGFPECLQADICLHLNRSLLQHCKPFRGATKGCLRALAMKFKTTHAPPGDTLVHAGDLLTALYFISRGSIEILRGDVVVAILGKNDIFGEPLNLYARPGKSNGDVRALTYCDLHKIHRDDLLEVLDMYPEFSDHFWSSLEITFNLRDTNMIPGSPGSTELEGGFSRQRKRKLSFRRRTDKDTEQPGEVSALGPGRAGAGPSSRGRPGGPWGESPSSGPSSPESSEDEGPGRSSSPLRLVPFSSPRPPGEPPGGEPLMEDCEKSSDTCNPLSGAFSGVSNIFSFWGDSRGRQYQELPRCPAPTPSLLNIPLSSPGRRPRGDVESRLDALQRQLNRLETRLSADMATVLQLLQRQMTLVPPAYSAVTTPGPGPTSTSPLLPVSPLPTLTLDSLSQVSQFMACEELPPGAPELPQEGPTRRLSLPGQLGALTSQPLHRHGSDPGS

| SMILES | IC50 [µM] |
| --- | --- |
| Brc1cccc2nc(C#Cc3ccccn3)ccc12 | 22.7 |

Test system: not listed separately
Assay: Apparent volume of distribution at steady state in rat at 10 mg/kg, iv
Format: ADME, organism-based
Set-up: dose 10 mg/kg, route intravenous
Conditions: in vivo, read-out: Vdss(app)
Outline: (§2)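 Rat plasma pharmacokinetics after a 10 mg/kg dose, intravenous (n = 4) or oral (n = 3); mean parameters reported.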

| SMILES | Vd [L/kg] |
| --- | --- |
| C(#Cc1ccc2ccccc2n1)c1ccccn1 | 1.27 |

Test system: not listed separately
Assay: Half life in rat at 10 mg/kg, po
Format: ADME, organism-based
Set-up: dose 10 mg/kg, route oral
Conditions: in vivo
Outline: as §2

| SMILES | half-life [min] |
| --- | --- |
| C(#Cc1ccc2ccccc2n1)c1ccccn1 | 58.2 |

Test system: not listed separately
Assay: Half life in rat at 10 mg/kg, iv
Format: ADME, organism-based
Set-up: dose 10 mg/kg, route intravenous
Conditions: in vivo
Outline: as §2

| SMILES | half-life [min] |
| --- | --- |
| C(#Cc1ccc2ccccc2n1)c1ccccn1 | 48.5 |

Test system: not listed separately
Assay: Tmax in rat at 10 mg/kg, po
Format: ADME, organism-based
Set-up: dose 10 mg/kg, route oral
Conditions: in vivo
Outline: (§3)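 Rat plasma pharmacokinetics after a single oral dose of 10 mg/kg. The group size was n = 3 rats, and the reported values are group means.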

| SMILES | Tmax [min] |
| --- | --- |
| C(#Cc1ccc2ccccc2n1)c1ccccn1 | 10 |

Molecular target: CYP3A4 (Homo sapiens, UniProt P08684)
Assay: Inhibition of CYP3A4 (unknown origin) assessed as residual activity at 10 uM
Format: ADME
Conditions: read-out: Activity
Outline: (§4)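 CYP2D6, CYP2C9 and CYP3A4 each tested with compound at 10 µM; read-out is percent enzyme activity remaining.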

Chain of CYP3A4 (P08684 whole entry): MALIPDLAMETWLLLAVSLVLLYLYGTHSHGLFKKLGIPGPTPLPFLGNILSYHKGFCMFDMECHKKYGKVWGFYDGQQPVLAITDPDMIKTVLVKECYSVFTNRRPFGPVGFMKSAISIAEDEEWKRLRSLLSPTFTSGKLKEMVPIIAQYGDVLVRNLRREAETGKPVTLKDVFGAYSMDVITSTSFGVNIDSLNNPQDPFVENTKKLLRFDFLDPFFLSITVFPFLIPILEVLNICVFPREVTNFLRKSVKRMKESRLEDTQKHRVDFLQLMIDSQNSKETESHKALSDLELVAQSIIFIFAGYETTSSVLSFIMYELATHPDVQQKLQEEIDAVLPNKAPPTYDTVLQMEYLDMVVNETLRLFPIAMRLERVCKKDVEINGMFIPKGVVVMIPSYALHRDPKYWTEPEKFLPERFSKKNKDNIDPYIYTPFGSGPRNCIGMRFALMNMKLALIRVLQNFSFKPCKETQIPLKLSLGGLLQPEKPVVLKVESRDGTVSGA

| SMILES | activity at 10 µM [%] |
| --- | --- |
| C(#Cc1ccc2ccccc2n1)c1ccccn1 | 77 |
| Brc1cccc2nc(C#Cc3ccccn3)ccc12 | 56 |
| COc1cccc2nc(C#Cc3ccccc3)ccc12 | 50 |

Molecular target: T1, Metabotropic glutamate receptor 5 (Homo sapiens, UniProt P41594)
Assay: Antagonist activity at human mGluR5 expressed in HEK293 cells assessed as inhibition of L-glutamate-induced calcium mobilization at 1 uM by FDSS6000 assay
Format: functional, cell-based
Conditions: not given
Outline: (§5)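 HEK cells stably expressing mGluR5, grown in DMEM with 10% FBS, penicillin, streptomycin and puromycin (10 µg/mL) at 37 °C, 5% CO₂. Cells seeded at 40,000/well, incubated 18 h, then loaded with Calcium-5 dye. In the FDSS6000 fluorescence assay, receptor activated with L-glutamate in HBSS in the presence of various concentrations of test compound. Read-out is inhibition of the Ca²⁺ signal.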
Target sequence in this assay (P41594 21-1212 limits assumed): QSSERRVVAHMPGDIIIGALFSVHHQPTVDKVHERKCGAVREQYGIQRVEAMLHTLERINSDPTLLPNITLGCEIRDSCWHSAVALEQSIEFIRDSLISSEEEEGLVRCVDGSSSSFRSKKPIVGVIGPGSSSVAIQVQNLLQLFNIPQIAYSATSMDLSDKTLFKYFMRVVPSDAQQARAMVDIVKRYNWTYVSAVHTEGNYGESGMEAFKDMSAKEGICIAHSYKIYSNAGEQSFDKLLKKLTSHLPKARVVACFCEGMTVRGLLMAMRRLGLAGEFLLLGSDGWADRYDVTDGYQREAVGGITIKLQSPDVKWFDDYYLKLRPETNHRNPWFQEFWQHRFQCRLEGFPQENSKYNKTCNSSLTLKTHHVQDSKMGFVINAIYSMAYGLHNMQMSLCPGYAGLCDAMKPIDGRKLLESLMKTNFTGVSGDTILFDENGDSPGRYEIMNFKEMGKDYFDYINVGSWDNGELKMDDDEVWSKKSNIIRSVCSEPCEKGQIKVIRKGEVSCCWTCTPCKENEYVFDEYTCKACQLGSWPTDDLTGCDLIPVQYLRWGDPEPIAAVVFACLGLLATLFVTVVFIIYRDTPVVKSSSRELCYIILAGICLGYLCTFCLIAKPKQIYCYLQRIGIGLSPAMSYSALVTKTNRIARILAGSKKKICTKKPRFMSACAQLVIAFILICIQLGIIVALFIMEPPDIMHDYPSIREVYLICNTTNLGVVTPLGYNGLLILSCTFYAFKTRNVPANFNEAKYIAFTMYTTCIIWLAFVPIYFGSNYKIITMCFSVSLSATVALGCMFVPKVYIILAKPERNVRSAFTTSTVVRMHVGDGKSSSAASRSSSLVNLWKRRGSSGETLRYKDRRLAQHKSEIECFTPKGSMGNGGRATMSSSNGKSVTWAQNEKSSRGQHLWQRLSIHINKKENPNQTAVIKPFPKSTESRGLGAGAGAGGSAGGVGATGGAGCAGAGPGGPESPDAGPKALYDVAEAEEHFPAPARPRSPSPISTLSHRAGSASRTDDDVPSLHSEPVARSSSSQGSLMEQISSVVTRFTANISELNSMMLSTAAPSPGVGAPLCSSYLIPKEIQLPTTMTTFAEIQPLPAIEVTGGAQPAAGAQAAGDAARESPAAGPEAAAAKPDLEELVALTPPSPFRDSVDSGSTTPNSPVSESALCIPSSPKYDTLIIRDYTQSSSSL

| SMILES | inhibition [%] |
| --- | --- |
| Clc1cccc2nc(C#Cc3cccnc3)ccc12 | 11.2 |
| FC(F)(F)c1ccnc(C#Cc2ccc3ccccc3n2)c1 | 23.3 |
| CC(C)(C)C(=O)Oc1cccc2nc(C#Cc3cccnc3)ccc12 | 10.6 |
| Oc1cccc2nc(C#Cc3ccccn3)ccc12 | 17.4 |
| Fc1ccc(C#Cc2ccc3ccccc3n2)nc1 | 33.9 |
| COc1cccc(C#Cc2ccc3ccccc3n2)n1 | 16.6 |
| Oc1cccc2nc(C#Cc3ccccc3)ccc12 | 18 |
| CC(C)(C)C(=O)Oc1cccc2nc(C#Cc3ccccc3)ccc12 | 24 |
| Brc1cccc2nc(C#Cc3ccccc3)ccc12 | 21.1 |
| C(#Cc1ccc2ccccc2n1)c1ccccn1 | 58.8 |
| FC(F)(F)c1ccnc(C#Cc2ccc3ccccc3n2)n1 | 17.3 |
| Cc1cccnc1C#Cc1ccc2ccccc2n1 | 18.9 |
| C(#Cc1ccc2ccccc2n1)c1ccccc1 | 35.9 |
| Brc1cccc2nc(C#Cc3ccccn3)ccc12 | 56.7 |
| Clc1cccc2nc(C#Cc3ccccc3)ccc12 | 11.7 |
| N#Cc1cccc(C#Cc2ccc3ccccc3n2)n1 | 33 |
| FC(F)(F)c1cccc(C#Cc2ccc3ccccc3n2)n1 | 15.8 |
| Fc1cccc(C#Cc2ccc3ccccc3n2)n1 | 29.6 |

| SMILES | inhibition [%] |
| --- | --- |
| Fc1cccnc1C#Cc1ccc2ccccc2n1 | 31.3 |
| N#Cc1ccnc(C#Cc2ccc3ccccc3n2)c1 | 35.2 |
| C(#Cc1ncccn1)c1ccc2ccccc2n1 | 17.1 |
| C(#Cc1ccc2ccccc2n1)c1cccnc1 | 43.9 |
| FC(F)(F)c1cccnc1C#Cc1ccc2ccccc2n1 | 9.49 |
| Fc1cnc(C#Cc2ccc3ccccc3n2)nc1 | 16 |
| C(#Cc1ccc2ccccc2n1)c1cncnc1 | 13.6 |
| Brc1cccc2nc(C#Cc3cccnc3)ccc12 | 22 |
| Cc1ccc(C#Cc2ccc3ccccc3n2)nc1 | 29 |
| Cc1ccnc(C#Cc2ccc3ccccc3n2)c1 | 21.9 |
| CCOc1cccc2nc(C#Cc3cccnc3)ccc12 | 47.2 |
| FC(F)(F)c1ccc(C#Cc2ccc3ccccc3n2)nc1 | 13 |
| COc1cccc2nc(C#Cc3cccnc3)ccc12 | 67.7 |
| Clc1cccc2nc(C#Cc3ccccn3)ccc12 | 31 |
| Oc1cccc2nc(C#Cc3cccnc3)ccc12 | 25.2 |
| COc1cccc2nc(C#Cc3ccccc3)ccc12 | 63.6 |
| CC(C)(C)C(=O)Oc1cccc2nc(C#Cc3ccccn3)ccc12 | 17.1 |

Molecular target: T1, Metabotropic glutamate receptor 5
Assay: Antagonist activity at human mGluR5 expressed in HEK293 cells assessed as inhibition of L-glutamate-induced calcium mobilization by FDSS6000 assay
Conditions: not given
Target sequence in this assay (P41594 whole entry): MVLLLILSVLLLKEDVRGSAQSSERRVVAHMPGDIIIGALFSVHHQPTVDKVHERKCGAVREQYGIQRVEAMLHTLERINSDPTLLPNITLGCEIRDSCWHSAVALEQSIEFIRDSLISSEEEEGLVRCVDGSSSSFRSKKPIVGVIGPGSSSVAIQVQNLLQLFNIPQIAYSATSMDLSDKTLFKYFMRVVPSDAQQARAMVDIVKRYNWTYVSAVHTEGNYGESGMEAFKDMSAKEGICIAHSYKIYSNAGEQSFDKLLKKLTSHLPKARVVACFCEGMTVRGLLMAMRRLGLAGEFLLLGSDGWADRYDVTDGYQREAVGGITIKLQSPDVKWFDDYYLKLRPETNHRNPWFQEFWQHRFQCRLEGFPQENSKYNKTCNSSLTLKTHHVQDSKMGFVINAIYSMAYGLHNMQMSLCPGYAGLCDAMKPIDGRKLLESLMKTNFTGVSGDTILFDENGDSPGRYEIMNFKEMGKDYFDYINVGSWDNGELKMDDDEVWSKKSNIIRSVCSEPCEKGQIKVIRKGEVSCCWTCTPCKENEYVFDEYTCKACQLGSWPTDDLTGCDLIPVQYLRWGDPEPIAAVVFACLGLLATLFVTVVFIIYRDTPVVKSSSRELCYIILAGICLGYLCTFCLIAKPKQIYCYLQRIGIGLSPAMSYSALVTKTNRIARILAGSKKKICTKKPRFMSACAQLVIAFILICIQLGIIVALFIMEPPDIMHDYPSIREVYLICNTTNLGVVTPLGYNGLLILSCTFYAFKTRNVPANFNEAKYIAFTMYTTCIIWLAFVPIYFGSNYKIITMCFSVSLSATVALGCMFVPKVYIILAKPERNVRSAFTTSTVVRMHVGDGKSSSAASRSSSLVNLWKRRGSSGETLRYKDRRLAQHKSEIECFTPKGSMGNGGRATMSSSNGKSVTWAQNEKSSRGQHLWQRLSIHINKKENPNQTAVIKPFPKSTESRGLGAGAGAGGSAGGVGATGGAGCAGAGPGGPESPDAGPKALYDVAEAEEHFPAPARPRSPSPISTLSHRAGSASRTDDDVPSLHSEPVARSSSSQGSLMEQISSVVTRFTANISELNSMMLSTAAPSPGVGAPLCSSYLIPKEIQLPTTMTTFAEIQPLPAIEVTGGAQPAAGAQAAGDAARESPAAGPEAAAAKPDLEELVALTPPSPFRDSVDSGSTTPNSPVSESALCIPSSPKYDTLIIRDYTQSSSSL

| SMILES | IC50 [µM] |
| --- | --- |
| Brc1cccc2nc(C#Cc3ccccn3)ccc12 | 0.75 |

Test system: not listed separately
Assay: Metabolic stability in human liver microsomes assessed as compound remaining at 1 uM after 30 mins
Format: ADME, Microsome
Conditions: read-out: Stability
Outline: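 Compound at 1 µM incubated with human liver microsomes for 30 min; read-out is percent of parent remaining.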

| SMILES | remaining at 0.5 h, 1 µM [%] |
| --- | --- |
| C(#Cc1ccc2ccccc2n1)c1ccccn1 | 88 |
| Brc1cccc2nc(C#Cc3ccccn3)ccc12 | 98 |
| COc1cccc2nc(C#Cc3cccnc3)ccc12 | < 1 |
| COc1cccc2nc(C#Cc3ccccc3)ccc12 | < 1 |

Molecular target: T1, Metabotropic glutamate receptor 5
Assay: Antagonist activity at human mGluR5 expressed in HEK293 cells assessed as inhibition of L-glutamate-induced calcium mobilization at 10 uM by FDSS6000 assay
Format: functional, cell-based
Conditions: not given
Outline: as §5
Target sequence in this assay (P41594 21-1212 limits assumed): as the sequence (P41594 21-1212 limits assumed) above

| SMILES | inhibition [%] |
| --- | --- |
| Clc1cccc2nc(C#Cc3cccnc3)ccc12 | 28.4 |
| FC(F)(F)c1ccnc(C#Cc2ccc3ccccc3n2)c1 | 58 |
| CC(C)(C)C(=O)Oc1cccc2nc(C#Cc3cccnc3)ccc12 | 28.5 |
| Oc1cccc2nc(C#Cc3ccccn3)ccc12 | 22.1 |
| Fc1ccc(C#Cc2ccc3ccccc3n2)nc1 | 63.3 |
| COc1cccc(C#Cc2ccc3ccccc3n2)n1 | 48.6 |
| Oc1cccc2nc(C#Cc3ccccc3)ccc12 | 24.3 |
| CC(C)(C)C(=O)Oc1cccc2nc(C#Cc3ccccc3)ccc12 | 23.8 |
| Brc1cccc2nc(C#Cc3ccccc3)ccc12 | 20.7 |
| C(#Cc1ccc2ccccc2n1)c1ccccn1 | 76.7 |
| FC(F)(F)c1ccnc(C#Cc2ccc3ccccc3n2)n1 | 15.9 |
| Cc1cccnc1C#Cc1ccc2ccccc2n1 | 40.1 |
| C(#Cc1ccc2ccccc2n1)c1ccccc1 | 67.7 |
| Brc1cccc2nc(C#Cc3ccccn3)ccc12 | 77.5 |
| Clc1cccc2nc(C#Cc3ccccc3)ccc12 | 8.02 |
| N#Cc1cccc(C#Cc2ccc3ccccc3n2)n1 | 64.8 |
| FC(F)(F)c1cccc(C#Cc2ccc3ccccc3n2)n1 | 28.7 |
| Fc1cccc(C#Cc2ccc3ccccc3n2)n1 | 46.9 |

| SMILES | inhibition [%] |
| --- | --- |
| Fc1cccnc1C#Cc1ccc2ccccc2n1 | 55.2 |
| N#Cc1ccnc(C#Cc2ccc3ccccc3n2)c1 | 76.1 |
| C(#Cc1ncccn1)c1ccc2ccccc2n1 | 28.6 |
| C(#Cc1ccc2ccccc2n1)c1cccnc1 | 65.8 |
| FC(F)(F)c1cccnc1C#Cc1ccc2ccccc2n1 | 16.4 |
| Fc1cnc(C#Cc2ccc3ccccc3n2)nc1 | 15.6 |
| C(#Cc1ccc2ccccc2n1)c1cncnc1 | 22.4 |
| Brc1cccc2nc(C#Cc3cccnc3)ccc12 | 40.1 |
| Cc1ccc(C#Cc2ccc3ccccc3n2)nc1 | 66.3 |
| Cc1ccnc(C#Cc2ccc3ccccc3n2)c1 | 66.5 |
| CCOc1cccc2nc(C#Cc3cccnc3)ccc12 | 66.6 |
| FC(F)(F)c1ccc(C#Cc2ccc3ccccc3n2)nc1 | 50.7 |
| COc1cccc2nc(C#Cc3cccnc3)ccc12 | 67.7 |
| Clc1cccc2nc(C#Cc3ccccn3)ccc12 | 64.3 |
| Oc1cccc2nc(C#Cc3cccnc3)ccc12 | 17.6 |
| COc1cccc2nc(C#Cc3ccccc3)ccc12 | 68 |
| CC(C)(C)C(=O)Oc1cccc2nc(C#Cc3ccccn3)ccc12 | 62.4 |

Test system: not listed separately
Assay: Clearance in rat at 10 mg/kg, iv
Format: ADME, organism-based
Set-up: dose 10 mg/kg, route intravenous
Conditions: in vivo
Outline: as §2

| SMILES | clearance [mL/min/kg] |
| --- | --- |
| C(#Cc1ccc2ccccc2n1)c1ccccn1 | 84.9 |

Molecular target: CYP2D6 (Homo sapiens, UniProt P10635)
Assay: Inhibition of CYP2D6 (unknown origin) assessed as residual activity at 10 uM
Format: ADME
Conditions: read-out: Activity
Outline: as §4

Chain of CYP2D6 (P10635 whole entry): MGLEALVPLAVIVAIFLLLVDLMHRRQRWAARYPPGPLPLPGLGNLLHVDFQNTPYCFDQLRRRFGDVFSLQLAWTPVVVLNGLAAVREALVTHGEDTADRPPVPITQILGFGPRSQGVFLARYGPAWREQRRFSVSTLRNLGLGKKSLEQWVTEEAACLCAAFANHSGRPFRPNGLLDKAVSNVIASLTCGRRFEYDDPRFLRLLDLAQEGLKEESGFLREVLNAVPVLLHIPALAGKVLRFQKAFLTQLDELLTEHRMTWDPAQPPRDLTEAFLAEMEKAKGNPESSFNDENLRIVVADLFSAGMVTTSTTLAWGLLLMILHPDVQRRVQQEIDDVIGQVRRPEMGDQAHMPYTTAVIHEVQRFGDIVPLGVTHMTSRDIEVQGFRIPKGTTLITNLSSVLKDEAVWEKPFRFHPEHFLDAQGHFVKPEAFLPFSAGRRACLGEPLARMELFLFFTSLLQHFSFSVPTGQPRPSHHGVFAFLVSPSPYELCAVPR

| SMILES | activity at 10 µM [%] |
| --- | --- |
| C(#Cc1ccc2ccccc2n1)c1ccccn1 | 98 |
| Brc1cccc2nc(C#Cc3ccccn3)ccc12 | 78 |
| COc1cccc2nc(C#Cc3ccccc3)ccc12 | > 99 |

Test system: Rattus norvegicus
Assay: Antiallodynic activity in rat spinal nerve ligation model of neuropathic pain assessed as reduction of mechanical allodynia at 100 mg/kg, po after 5 hrs
Format: functional, organism-based
Set-up: dose 100 mg/kg
Conditions: not given
Outline: as §1

| SMILES | Activity |
| --- | --- |
| C(#Cc1ccc2ccccc2n1)c1ccccn1 | Active |
| NCC1(CC(=O)O)CCCCC1 | Active |

Molecular target: CYP2C9 (Homo sapiens, UniProt P11712)
Assay: Inhibition of CYP2C9 (unknown origin) assessed as residual activity at 10 uM
Format: ADME
Conditions: read-out: Activity
Outline: as §4

Chain of CYP2C9 (P11712 whole entry): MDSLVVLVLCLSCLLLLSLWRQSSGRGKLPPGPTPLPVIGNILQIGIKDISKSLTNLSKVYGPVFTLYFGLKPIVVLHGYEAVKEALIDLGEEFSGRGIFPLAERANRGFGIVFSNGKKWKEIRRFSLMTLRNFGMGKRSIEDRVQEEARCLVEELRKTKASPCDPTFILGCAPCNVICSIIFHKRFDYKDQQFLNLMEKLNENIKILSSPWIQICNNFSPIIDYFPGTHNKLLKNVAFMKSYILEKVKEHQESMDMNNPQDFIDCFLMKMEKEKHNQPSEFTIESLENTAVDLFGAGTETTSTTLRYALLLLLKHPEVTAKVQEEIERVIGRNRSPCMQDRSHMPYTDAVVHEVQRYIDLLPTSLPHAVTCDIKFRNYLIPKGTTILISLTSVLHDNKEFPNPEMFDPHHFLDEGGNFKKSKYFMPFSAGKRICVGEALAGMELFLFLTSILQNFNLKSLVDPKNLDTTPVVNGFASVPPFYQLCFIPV

| SMILES | activity at 10 µM [%] |
| --- | --- |
| C(#Cc1ccc2ccccc2n1)c1ccccn1 | > 99 |
| Brc1cccc2nc(C#Cc3ccccn3)ccc12 | 52 |
| COc1cccc2nc(C#Cc3ccccc3)ccc12 | 55 |

Test system: not listed separately
Assay: Oral bioavailability in rat at 10 mg/kg
Format: ADME, organism-based
Conditions: in vivo
Outline: as §2

| SMILES | bioavailability [%] |
| --- | --- |
| C(#Cc1ccc2ccccc2n1)c1ccccn1 | 15.9 |

Test system: not listed separately
Assay: Cmax in rat at 10 mg/kg, po
Format: ADME, organism-based
Set-up: dose 10 mg/kg, route oral
Conditions: in vivo
Outline: as §3

| SMILES | Cmax [ng/mL] |
| --- | --- |
| C(#Cc1ccc2ccccc2n1)c1ccccn1 | 430 |
